Screening results: PubChem BioAssay, several laboratories
ABCB6 inh MLPCN = ABCB6 transporter inhibitors, primary screen, K562-ABCB6 cells, flow cytometry, MLPCN library; fluorescence ratio to DMSO, % at 10 µM; 0.19% of 360,000 active; K562-ABCB6 porphyrin accumulation, 1 h; stronger effect = lower value; ATP-binding cassette sub-family B member 6 (Homo sapiens), Q9NP58;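 active means fluorescence ratio to DMSO below 75%, the collection mean minus 3 SD; inconclusive means too few cells collected in the well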;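 further: signal is porphyrin accumulated inside mitochondria; 100% equals median channel fluorescence of DMSO control wells; lower ratio means ABCB6 inhibition with less porphyrin fluorescence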
Target sequence (Q9NP58 whole entry, looked up): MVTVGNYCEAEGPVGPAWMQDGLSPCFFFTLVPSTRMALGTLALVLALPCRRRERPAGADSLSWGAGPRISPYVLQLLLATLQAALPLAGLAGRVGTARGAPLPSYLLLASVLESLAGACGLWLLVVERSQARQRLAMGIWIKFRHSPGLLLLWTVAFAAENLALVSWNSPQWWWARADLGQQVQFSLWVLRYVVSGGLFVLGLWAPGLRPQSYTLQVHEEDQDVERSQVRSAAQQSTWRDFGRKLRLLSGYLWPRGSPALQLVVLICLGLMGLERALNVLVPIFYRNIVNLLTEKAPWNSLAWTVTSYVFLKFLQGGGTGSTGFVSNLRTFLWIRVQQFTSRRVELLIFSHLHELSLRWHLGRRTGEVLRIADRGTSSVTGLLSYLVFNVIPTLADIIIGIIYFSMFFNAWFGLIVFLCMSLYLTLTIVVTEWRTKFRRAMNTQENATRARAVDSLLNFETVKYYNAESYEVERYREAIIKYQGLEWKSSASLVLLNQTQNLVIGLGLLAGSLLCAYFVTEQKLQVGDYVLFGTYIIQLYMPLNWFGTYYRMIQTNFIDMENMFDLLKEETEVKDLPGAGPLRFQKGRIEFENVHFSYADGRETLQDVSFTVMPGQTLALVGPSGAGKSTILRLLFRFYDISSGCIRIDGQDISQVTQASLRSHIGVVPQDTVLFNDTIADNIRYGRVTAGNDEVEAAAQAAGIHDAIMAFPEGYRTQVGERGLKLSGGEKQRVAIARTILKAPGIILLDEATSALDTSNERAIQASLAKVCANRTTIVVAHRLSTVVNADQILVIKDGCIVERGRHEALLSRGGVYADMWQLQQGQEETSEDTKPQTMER
Granule exo inh = LAMP-1 surface exposure blockers, TALL-104 cells – cell-based, flow cytometry, MLPCN library, primary screen; TALL-104 LAMP-1 surface exposure; cells stimulated with thapsigargin and PMA; inhibition, % at 10 µM; 0.66% of 360,000 active; AID 651702, 2012;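 active means inhibition above about 55%, limit read from the data; inconclusive means no clear call, values can overlap the other calls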
Arrestin-AP2 inh = inhibitors of beta-arrestin/AP2 binding, primary screen, biochemical, GPCR trafficking, flow cytometry. FITC-arrestin peptide / GST-AP2 beads; AP2 beta2 appendage carries R879A mutation. inhibition, % at 10 µM. 0.31% of 340,000 active. AID 504490, 2011;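 active means inhibition above a set limit, near 3 SD of compounds lacking own fluorescence, cut at about 54% in these data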;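 further: plate controls were DMSO wells for no effect and 5 µM unlabelled arrestin peptide for full effect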
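System: GST-AP2 R879A bound to glutathione beads, E. coli-expressed. Also added: 50 nM FITC-arrestin peptide. Schedule: compound with beads 12 min RT, then probe 1 h RT. Signal: bead flow cytometry, FITC channel. Read-out basis: percent response.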
Myeloid diff 2 = induction of myeloid progenitor differentiation, primary screen, cell-based, flow cytometry, MLPCN library. ER-HoxA9 myeloid progenitors, lysozyme-GFP differentiation. calls only at 10 µM. 1% of 360,000 active;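 active means normalized GFP-positive differentiation at or above the plate's own cutoff, the solvent-only control mean plus 3 SD; inconclusive means no clear call, values can overlap the other calls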;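 further: cells exposed to compound for four days before flow analysis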
NRP1-CendR mod = modulators of CendR peptide binding to NRP-1, primary screen, biochemical, fluorescence polarization, uHTS; Neuropilin-1 (Homo sapiens), O14786; 0.85% of 360,000 active; FAM-RPARPAR peptide binding to NRP-1; AID 602438, 2012; inhibition, % at 25 µM;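 active means inhibition or corrected inhibition above about 18%, plus a signal ratio from 0.5 to 1.5, limit read from the data, passing the limit was not always enough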
ATG4B inh = ATG4B protease inhibitors, primary screen, biochemical, fluorescence, uHTS | ATG4B cleavage of LC3-PLA2, NBD-HPC fluorescence, 1 h | inhibition, % at 8.33 µM | 0.51% of 340,000 active; in the data active means inhibition above about 40%
* hit, by the source's call; i = inactive; ? = inconclusive; . = no result shown; + = active, no number. An excerpt weighted towards active compounds, which were near 3.3% of everything screened.

SMILES	ABCB6 inh MLPCN	Granule exo inh	Arrestin-AP2 inh	Myeloid diff 2	NRP1-CendR mod	ATG4B inh
Cc1cccc(C)c1NC(=O)CSc1nnc(-c2ccoc2C)n1CCc1ccccc1	91	1	-3	i	21*	-4
Cc1ccc(S(=O)(=O)N2CCC(=O)N(C(COCc3cccc(C(F)(F)F)c3)C(C)C)CC2)cc1 (stereo unspecified)	97	5	12	i	23*	-9
NCCS(=O)(=O)O	101	0	4	i	-31	10
O=C(NCc1cccc(F)c1)c1cccc(OC2CCN(C(=O)C3CC3)CC2)c1	94	1	-3	i	24*	-1
CC(C)OP(=O)(c1ccccc1)c1ccccc1	100	-2	4	i	9	3
O=C1CCC(=O)N1CCSC(=S)N1CCOCC1	102	6	41	i	5	8
O=c1c2ccccc2sn1-c1cc(S(=O)(=O)N2CCOCC2)ccc1N1CCOCC1	103	59*	40	i	-4	-12
CSCCC(NC(=O)c1ccc(Cl)cc1Cl)C(=O)NCC(c1cccs1)N(C)C (stereo unspecified)	93	5	-35	i	26*	1
COCCCNC(=S)NC1CC2CCC(C1)N2Cc1ccccc1 (stereo unspecified)	100	-2	0	i	48*	10
C/C(=N\NC(=O)COc1cccc2ccccc12)c1cccs1	96	-2	2	i	6	-4
Clc1nc(-c2ccccn2)nc2scc(-c3ccccc3)c12	83	-4	0	?	30*	8
CN(C)S(=O)(=O)c1ccc(-c2csc(N/N=C/c3ccco3)n2)cc1	91	102*	9	i	-12	-2
CN1C(=O)C(c2cn(C)c3ccccc23)(c2cn(C)c3ccccc23)c2cc(Br)ccc21	.	4	.	i	-12	.
O=C(O)CSc1ncnc2nc[nH]c12	99	-1	-5	i	1	-3
O=C(C[n+]1cc(Br)cc2ccccc21)c1ccc(Br)cc1	138	0	-3	i	-30	7
COC(=O)CCC(=O)OC1(C)C(=O)C=C2C=C(C3CC3)N(C3CC3)C=C2C1=O (stereo unspecified)	91	2	33	i	14	-6
COc1cc(NC(=O)[C@@H](NC(=O)N2CCn3c2nc2ccccc23)C(C)C)cc(OC)c1	92	-2	22	+	-2	-1
Cc1cnc(C(=O)OCC(=O)C23CC4CC(CC(C4)C2)C3)cn1	100	-4	-6	+	6	-5
Cc1ccccc1N1CCN(C2CCCN(C(=O)CCN3CCCCC3=O)C2)CC1 (stereo unspecified)	106	2	-3	i	-2	0
Cc1ccc2ccccc2c1C(O)c1ncc(-c2ccccc2Cl)[nH]1 (stereo unspecified)	97	-2	.	i	-11	.
CCCCNC(=O)C1CC(=O)N(CCc2ccc(C)cc2)C1 (stereo unspecified)	97	7	18	i	24	-3
CCCc1nn2c(=O)cc(CSCC(=O)Nc3nnc(C(C)C)s3)nc2s1	104	-1	-1	i	-1	3
COc1ccc(S(=O)(=O)NC(C)C(=O)NC2CC2)cc1C (stereo unspecified)	99	-1	-4	i	28*	-3
CCCNC(=O)C(Cc1ccccc1)NC(=O)c1ccc(C(C)(C)C)cc1 (stereo unspecified)	98	-9	22	i	26*	-4
CCS(=O)(=O)N1CCC(C(=O)NCc2cccc(OC)c2)CC1	103	-3	-6	i	-12	7
SMILES	ABCB6 inh MLPCN	Granule exo inh	Arrestin-AP2 inh	Myeloid diff 2	NRP1-CendR mod	ATG4B inh
C=CCN1CCN(C(CCC)c2nnnn2Cc2ccco2)CC1 (stereo unspecified)	92	-1	21	i	-14	-7
CC(C)C(=O)NC(=S)/C=C1/N(C)c2ccccc2C1(C)C	625	4	11	+	-152	4
CC(C)NC(=O)N(C)C[C@H]1Oc2ccc(NC(=O)Nc3ccc4c(c3)OCO4)cc2C(=O)N([C@H](C)CO)C[C@@H]1C	101	1	32	i	29*	-5
Cc1cc(/C=C2\SC(=S)N(C)C2=O)c(C)n1-c1ccccc1O	127	9	1	+	-147	0
COc1ccc(C(=O)/C=C/c2ccc(OC)c(Cn3nnc4ccccc43)c2)cc1	99	-13	15	+	-1	2
CN(CCNC(=O)C1CCN(c2ncnc3c2nc2n3CCCCC2)CC1)Cc1ccccc1	104	-1	26	+	5	6
CCOc1ccc(S(=O)(=O)N2CCC(C(=O)NCc3ccccc3CN3CCCC3)CC2)cc1	100	-4	9	i	7	1
O=C(Nc1cnccn1)Nc1ccccc1Cl	96	-1	2	i	10	-3
CC(=O)C1=C(C)NC(SCC(=O)c2ccc(Cl)cc2)=C(C#N)C1c1ccco1 (stereo unspecified)	102	4	8	+	-1	-3
O=C(Cn1cnc2c(OCc3ccccc3)ncnc21)NCCN1CCOCC1	96	-2	-5	i	-11	.
COc1nc(Nc2cccc(F)c2)nc(OC)n1	91	-8	-1	i	-3	-1
CC1(C(=O)Nc2ccc3c(c2)OCCO3)CN(S(C)(=O)=O)CC(=O)N1CCCn1ccnc1 (stereo unspecified)	.	8	.	i	6	.
O=C(CNC(=O)c1ccccc1F)NCc1ccncc1	99	24	6	i	3	-2
CCCCc1cc(=O)oc2cc(C)cc(OCC(=O)N3CCC(C(N)=O)CC3)c12	97	5	3	i	-9	-10
CC(=O)c1cccc(OCC(=O)Nc2cccc(C(=O)Nc3c(C)n(C)n(-c4ccccc4)c3=O)c2)c1	94	3	7	i	-5	-15
O=C(O)CCc1ccc(S(=O)(=O)N2CCOCC2)cc1	96	2	1	i	5	-2
Cc1cccc(CC2CC(=O)N(CCc3ccc4c(c3)OCO4)C2=O)c1 (stereo unspecified)	102	0	-1	i	-3	-5
CCOC(=O)C1(Cc2cccc(OC)c2)CCN(C/C=C/c2ccc(OC)cc2)CC1	?	23	1	i	7	0
O=C(Nc1ccc2c(c1)nc1n2CCN(C2CCCCC2)C1)c1ccco1	99	-1	9	i	-34	0
